From ChEMBL document CHEMBL1143843, “Antiviral and cellular metabolism interactions between Dexelvucitabine and lamivudine” (Antimicrob Agents Chemother, 2007)
Calls of active or inactive are those of the source. The calls are words filed in the database; no cut-off is given here.

Tests used:
CCRF-CEM [1] = test: Drug level in human CEM cells per 10^6 cells at 10 uM after 4 hrs; assay type: ADME, cell-based
Procedure, shortened: (§1)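 CEM cells or PBM cells stimulated 3 days with PHA, 2 x 10^6 cells per time point, were given 10 µM [3H]DFC or [3H]3TC for 4 h. Cells were washed three times in cold PBS and counted, with viability checked by trypan blue. Metabolites were extracted overnight in 60% methanol and resolved by ion-pair C18 HPLC (ammonium acetate/TBAP pH 7.0, 0–50% methanol), then radioactivity was counted. LOD was about 0.01 pmol/10^6 cells.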

PBMC [2] = test: Drug level in human PBMC per 10^6 cells at 10 uM after 4 hrs; assay type: ADME, cell-based; procedure, shortened: as §1
[3] = system: Human immunodeficiency virus 1; test: Antiviral activity against HIV1 LAI in human PBM cells; assay type: functional, organism-based; settings: Human immunodeficiency virus 1, LAI, PBMC
Procedure, shortened: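 HIV-1 LAI added to PHA-stimulated (3-day) primary human PBM cells 1 h before drugs; medium with recombinant IL-2 (26.5 units/ml); drugs alone or combined at fixed ratios (10:1, 3:1, 25:1, 100:1); 5 days culture; supernatant virus pelleted by centrifugation, RT activity measured radiometrically; combination index with confidence intervals by computer algorithm.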

CCRF-CEM [4] = test: Reduction of Lamivudine triphosphate level at 100 uM in human CEM cells; assay type: functional; parameters: scale not given: the % may be the effect or the level left
Procedure, shortened: (§2)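 CEM or PHA-stimulated primary human PBM cells (2 x 10^6 per point) given 10 µM [3H]3TC plus unlabeled competitor at 1, 33.3 or 100 µM for 4 h, in triplicate; cells washed in cold PBS, extracted overnight in 60% methanol; metabolites separated by ion-pairing reverse-phase C18 HPLC (ammonium acetate/TBAP pH 7.0, methanol gradient); radioactivity counted; detection limit about 0.01 pmol/10^6 cells.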

PBMC [5] = test: Reduction of Lamivudine triphosphate level at 100 uM in human PBMC; assay type: functional; parameters: scale not given: the % may be the effect or the level left; procedure, shortened: as §2
CCRF-CEM [6] = test: Reduction in Lamivudine metabolite level in human CEM cells at 1 uM; assay type: functional, cell-based
Procedure, shortened: (§3)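 Competition assay in triplicate in CEM and PHA-stimulated PBM cells (2 x 10^6 per point). Cells received 10 µM [3H]3TC plus unlabeled DFC, or 10 µM [3H]DFC plus unlabeled 3TC, with the unlabeled drug at 1, 33.3 or 100 µM, for 4 h. After cold-PBS washes, 60% methanol extracts were separated by ion-pair reverse-phase HPLC. Labeled metabolites, including TP and DP-choline, were quantified by scintillation counting against radiolabel alone.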

CCRF-CEM [7] = test: Reduction in Lamivudine metabolite level in human CEM cells at 33.3 uM; assay type: functional; parameters: scale not given: the % may be the effect or the level left; procedure, shortened: as §2
CCRF-CEM [8] = test: Reduction in Lamivudine metabolite level in human CEM cells at 100 uM; assay type: functional; parameters: scale not given: the % may be the effect or the level left; procedure, shortened: as §2
CCRF-CEM [9] = test: Reduction in Lamivudine diphosphate choline level in human CEM cells; assay type: functional, cell-based; procedure, shortened: as §3
CCRF-CEM [10] = test: Reduction in [3H]dexelvucitabine triphosphate in human CEM cells per 10^6 cells at 33.3 uM; assay type: functional
Procedure, shortened: (§4)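 CEM or PHA-stimulated primary human PBM cells (2 x 10^6 per point) given 10 µM [3H]DFC plus unlabeled 3TC at 1, 33.3 or 100 µM for 4 h, in triplicate; 60% methanol extracts resolved by ion-pairing reverse-phase C18 HPLC; metabolites (TP, DP-choline) quantified by scintillation counting as pmol/10^6 cells.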

CCRF-CEM [11] = test: Reduction in [3H]dexelvucitabine triphosphate in human CEM cells per 10^6 cells at 100 uM; assay type: functional; procedure, shortened: as §4
CCRF-CEM [12] = test: (§5) Reduction in dexelvucitabine diphosphate choline level in human CEM cells at 1 uM; assay type: functional; parameters: scale not given: the % may be the effect or the level left; procedure, shortened: as §4
CCRF-CEM [13] = test: Reduction in dexelvucitabine diphosphate choline level in human CEM cells at 33.3 uM; assay type: functional; parameters: scale not given: the % may be the effect or the level left; procedure, shortened: as §4
CCRF-CEM [14] = test: Reduction in dexelvucitabine diphosphate choline level in human CEM cells at 100 uM; assay type: functional; parameters: scale not given: the % may be the effect or the level left; procedure, shortened: as §4
PBMC [15] = test: Reduction in dexelvucitabine diphosphate choline level in human PBMC at 33.3 uM; assay type: functional; parameters: scale not given: the % may be the effect or the level left; procedure, shortened: as §4
PBMC [16] = test: Reduction in dexelvucitabine diphosphate choline level in human PBMC at 100 uM; assay type: functional; parameters: scale not given: the % may be the effect or the level left; procedure, shortened: as §4
CCRF-CEM [17] = test: as §5; assay type: functional; parameters: scale not given: the % may be the effect or the level left; procedure, shortened: as §4; remark: listed apart in the source
PBMC [18] = test: Reduction in dexelvucitabine diphosphate choline level in human PBMC at 1 uM; assay type: functional; parameters: scale not given: the % may be the effect or the level left; procedure, shortened: as §4
PBMC [19] = test: Reduction in dexelvucitabine diphosphate choline level in PHA-stimulated human PBMC at 1 uM; assay type: functional, cell-based; procedure, shortened: as §3
CCRF-CEM [20] = test: Reduction in [3H]dexelvucitabine triphosphate in human CEM cells at 1 uM; assay type: functional, cell-based; procedure, shortened: as §3

For `Nc1ccn([C@@H]2CS[C@H](COP(=O)(O)OP(=O)(O)OP(=O)(O)O)O2)c(=O)n1` [LAMIVUDINE TRIPHOSPHATE], the Drug uptake (CCRF-CEM [1]) was 5.7 pmol and the Drug uptake (PBMC [2]) was 2.01 pmol.

Compound `Nc1nc(=O)n([C@H]2C=C[C@@H](CO)O2)cc1F` [DEXELVUCITABINE] has an EC50 [3] of 0.075 µM, an EC90 [3] of 0.23 µM and an Activity (CCRF-CEM [4]) of 25%. The Activity (PBMC [5]) was 46%, the Activity (CCRF-CEM [6]) was “inactive” and the Activity (CCRF-CEM [7]) was 10%. The Activity (CCRF-CEM [8]) was 13% and the Activity (CCRF-CEM [9]) was “inactive”.

Compound `Nc1ccn([C@@H]2CS[C@H](CO)O2)c(=O)n1` (single isomer, unassigned) [LAMIVUDINE] has an EC50 [3] of 0.026 µM, an EC90 [3] of 0.12 µM and an Activity (CCRF-CEM [10]) of 0.67 pmol. For the same compound, the Activity (CCRF-CEM [11]) was 0.41 pmol, the Activity (CCRF-CEM [12]) was 74% and the Activity (CCRF-CEM [13]) was 83%. For the same compound, the Activity (CCRF-CEM [14]) was 92%, the Activity (PBMC [15]) was 83% and the Activity (PBMC [16]) was 92%. For the same compound, the Activity (CCRF-CEM [17]) was 74%, the Activity (PBMC [18]) was 48% and the Activity (PBMC [19]) was “Active”. The Activity (CCRF-CEM [20]) was “inactive”.
